Residue numbers refer to the chain shown, from its start.
Assays:
MAP2K6 [1] = molecular target: T1, MAP2K6 (Homo sapiens, UniProt P52564); test: Z′-LYTE kinase inhibition assay; format: biochemical; conditions: nonelectrophilic analogs relative to EA
T1 sequence (P52564 1-334): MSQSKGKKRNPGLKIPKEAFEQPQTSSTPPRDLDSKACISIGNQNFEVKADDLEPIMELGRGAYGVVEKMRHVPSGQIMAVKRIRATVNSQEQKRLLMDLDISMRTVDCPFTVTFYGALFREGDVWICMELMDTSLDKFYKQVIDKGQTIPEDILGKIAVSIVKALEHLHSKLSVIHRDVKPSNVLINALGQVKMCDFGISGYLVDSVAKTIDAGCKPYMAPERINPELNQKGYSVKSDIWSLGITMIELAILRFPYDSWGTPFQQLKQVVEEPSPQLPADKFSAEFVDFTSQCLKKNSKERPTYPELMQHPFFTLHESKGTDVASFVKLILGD

MAP2K6 [2] = molecular target: T1, MAP2K6; test: IDUP library × library selection, enrichment of ligand:protein barcodes; format: binding
Procedure, shortened: (§1)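 Kinases were expressed as SNAP fusions by transient transfection of pDEST-SNAP-kinase vectors into HEK293T cells. Each unpurified lysate was labelled with a 31-nt benzylguanine-linked oligonucleotide carrying a unique 6-nt barcode and a common 3′ 8-nt hybridization region. The pooled protein library was combined with 2 pmol of an equimolar library of 136 DNA-linked compounds. IDUP primer extension followed, and extended products encoding protein:ligand pairs were PCR-amplified for barcode enrichment.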

[3] = molecular target: T2, MAP2K6EE (constitutively active MAP2K6 mutant, S207E and T211E) (Homo sapiens, UniProt P52564, S207E/T211E); test: Z′-LYTE kinase activity after preincubation with EA and dialysis; format: biochemical; conditions: MAP2K6EE incubated with 100 µM EA, then dialyzed into EA-free buffer; vs DMSO
T2 sequence (P52564 1-334 S207E/T211E): T1 sequence (P52564 1-334) with S207E, T211E
Procedure, shortened: (§2)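 The kinase, either MAP2K6EE (S207E/T211E) or its C38A variant, was incubated with 100 µM test compound or DMSO. It was then dialyzed to remove free compound. Z′-LYTE kinase activity was measured as a function of kinase concentration.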

[4] = molecular target: T3, C38A point mutant of MAP2K6EE (Homo sapiens, UniProt P52564, C38A/S207E/T211E); test: as above; format: biochemical; conditions: C38A MAP2K6EE preincubated with 100 µM EA, then dialyzed; vs DMSO
T3 sequence (P52564 1-334 C38A/S207E/T211E): T1 sequence (P52564 1-334) with C38A, S207E, T211E
Procedure, shortened: as §2

MAP2K6 and other MAP2Ks = test: LanthaScreen Eu binding assays on MAP2K family members; parameters: species or system human; conditions: LanthaScreen Eu assays and initial IDUP assay
GSK3α [5] = molecular target: T4, GSK3α (Homo sapiens, UniProt P49840); test: IDUP library × library selection, enrichment of ligand:protein barcodes; format: binding
T4 sequence (P49840 whole entry): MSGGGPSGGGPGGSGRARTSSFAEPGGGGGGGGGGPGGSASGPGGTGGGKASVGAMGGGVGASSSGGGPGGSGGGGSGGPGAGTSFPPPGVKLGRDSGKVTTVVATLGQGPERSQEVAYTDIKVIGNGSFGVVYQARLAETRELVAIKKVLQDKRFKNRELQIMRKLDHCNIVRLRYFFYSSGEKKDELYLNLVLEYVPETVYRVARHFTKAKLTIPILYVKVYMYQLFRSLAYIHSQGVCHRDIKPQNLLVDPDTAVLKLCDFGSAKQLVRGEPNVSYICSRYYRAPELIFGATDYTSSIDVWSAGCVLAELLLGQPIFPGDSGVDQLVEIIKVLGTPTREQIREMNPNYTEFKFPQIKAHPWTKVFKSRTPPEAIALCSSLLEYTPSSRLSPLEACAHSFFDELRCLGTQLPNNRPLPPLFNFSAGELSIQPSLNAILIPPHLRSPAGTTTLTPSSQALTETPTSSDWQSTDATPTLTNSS
Procedure, shortened: as §1

GSK3α [6] = molecular target: T4, GSK3α; test: Z′-LYTE kinase inhibition assay; format: biochemical; conditions: non-DNA tagged ligand

CCC(C)C(=O)c1ccc(OCC(=O)O)c(Cl)c1Cl (centres unmarked) [dihydro-ethacrynic acid]
fold weaker inhibition of MAP2K6 than EA (MAP2K6 [1]): > 30 fold

C=C(CC)C(=O)c1ccc(OCC(=O)O)c(Cl)c1Cl [EA, ethacrynic acid]
IDUP enrichment (MAP2K6 [2]): 4.7 fold | apparent loss of kinase activity [3]: 9 fold | loss in inhibition potency [4]: ~ 3.3 fold | affinity for MAP2K6 compared with other MAP2Ks (MAP2K6 and other MAP2Ks): higher affinity for MAP2K6 than other MAP2Ks

Cl.Cn1cc(C2=C(c3c4n(c5ccccc35)CCC(CN)C4)C(=O)NC2=O)c2ccccc21 (centres unmarked) [bisX, bisindolylmaleimide X]
IDUP enrichment (GSK3α [5]): 4.7 fold | IC50 (GSK3α [6]): 0.115 µM

O=C(O)COc1ccc(C(=O)c2cccs2)c(Cl)c1Cl [tienilic acid]
fold weaker inhibition of MAP2K6 than EA (MAP2K6 [1]): > 30 fold
